# High-throughput results from PubChem.
# APJ antag: APJ receptor antagonism; CHO-K1 APJ beta-arrestin complementation, luminescence; P35414; actives 0.32% (n = 330,000); inhibition, % at 20 µM;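 active means inhibition above about 40% at 20 µM, limit read from the data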;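 further: cells challenged with 10 nM apelin-13 agonist together with compound; plate controls were apelin-13 plus DMSO wells for no effect and DMSO wells lacking apelin-13 for full effect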
# CXCR6 inh: blocks human CXCR6 beta-arrestin recruitment | O00574 | actives 0.36% (n = 360,000) | CHO-K1 PathHunter CXCR6 beta-arrestin, luminescence | inhibition, % at 20 µM; in the data active means inhibition above about 34%, passing the limit was not always enough;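 further: antagonist mode with CXCL16 agonist at 10 nM final; 0% = 10 nM CXCL16 with DMSO and 100% = unstimulated wells without agonist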
# A3G deaminase: APOBEC3G (human) deaminase inhibition | Q9HC16 | recombinant A3G, ssDNA deamination FAM/TAMRA fluorescence | inhibition, % at 20 µM | actives 0.28% (n = 330,000) | AID 493012;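 active means inhibition of at least 40% at 20 µM, with no more than 30% in the related APOBEC3A deaminase screen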;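 further: plate controls were DMSO wells with A3G for no effect and wells lacking A3G enzyme for full effect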
# A3A deaminase: blocks human APOBEC3A ssDNA deamination. P31941. recombinant A3A, FAM/TAMRA ssDNA deamination fluorescence. inhibition, % at 20 µM. actives 0.41% (n = 330,000);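 active means at least 40% inhibition at 20 µM here, with at most 30% in a related deaminase screen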;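 further: plate controls were A3A with DMSO for no effect and wells lacking A3A enzyme for full effect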
# Target sequence (P31941 whole entry, looked up): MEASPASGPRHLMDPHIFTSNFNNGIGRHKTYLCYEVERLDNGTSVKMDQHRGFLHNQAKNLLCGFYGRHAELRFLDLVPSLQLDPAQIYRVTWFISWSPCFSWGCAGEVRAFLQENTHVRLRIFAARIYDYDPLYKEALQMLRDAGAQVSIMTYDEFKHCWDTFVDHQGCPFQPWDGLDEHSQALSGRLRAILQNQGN
# APJ ag: activates the human apelin receptor APJ | CHO-K1 APJ PathHunter beta-arrestin, luminescence; 0% DMSO wells, 100% apelin | actives 0.11% (n = 330,000) | activation, % at 20 µM | P35414;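 active means activation more than six SD over the plate average, tested at 20 µM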;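 further: 0% = DMSO alone and 100% = apelin-13 at 10 nM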
#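 Test system – PathHunter CHO-K1 APJ (AGTRL-1) beta-arrestin reporter cells · Input – 1000 cells/well · Compound – single test compound dose, 20 µM final, 1% DMSO · Times – compound stimulation 90 min at 25 °C, detection 60 min · Technique – beta-gal luminescence · Read-out basis – APJ–arrestin association signal · Control set – negative DMSO alone, positive Apelin-13 at 10 nM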
# CCR6 antag: antagonists of human CCR6 receptor; P51684; CHO-K1 CCR6 PathHunter beta-arrestin, luminescence, CCL20-stimulated; inhibition, % at 20 µM; actives 0.49% (n = 340,000); AID 493098;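 active means compounds whose inhibition of the agonist-driven luminescence signal at 20 µM reaches about 50%, limit read from the data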;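 further: cells stimulated with CCL20 at 14 nM final; plate controls were DMSO with CCL20 for no effect and DMSO without agonist for full effect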
# A3A conf: confirmation of human APOBEC3A DNA deaminase inhibitors. recombinant A3A, ssDNA deaminase UDG fluorescence assay. inhibition, % at 20 µM. AID 493151. actives 63% (n = 1,400). shares compounds with A3A deaminase;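 active means inhibition reaching a set limit, 80% of the first screen's cutoff, at 20 µM in any replicate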;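 further: plate controls were DMSO wells with A3A for no effect and wells lacking A3A enzyme for full effect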
# UDG A3A counter: UDG inhibition in APOBEC3A counter-screen; 1,000 tested, under 10 active; shares compounds with A3A deaminase; UDG counterscreen, FAM/TAMRA uracil oligo fluorescence; inhibition, % at 20 µM; call rule not given here
# APOBEC3G confirm: APOBEC3G (human) deaminase inhibition, confirmed. shares compounds with A3G deaminase. inhibition, % at 20 µM. recombinant A3G ssDNA deaminase, UDG/FAM-TAMRA fluorescence. actives 72% (n = 890);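 active means inhibition reaching a set limit in any replicate at 20 µM, the limit being 80% of the first screen's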
# UDG A3G counter: inhibits E. coli UDG, flagging false APOBEC3G inhibitors; UDG counterscreen, FAM/TAMRA oligo fluorescence; inhibition, % at 20 µM; shares compounds with A3G deaminase; 710 tested, under 10 active;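 active means compounds giving 40% or more inhibition at 20 µM in any one of the three replicates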;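 further: plate controls were DMSO wells with UDG and oligo for no effect and DMSO wells lacking both for full effect; inhibitors lower the FAM signal released by uracil excision and alkaline cleavage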
# Target sequence (P12295 whole entry, looked up): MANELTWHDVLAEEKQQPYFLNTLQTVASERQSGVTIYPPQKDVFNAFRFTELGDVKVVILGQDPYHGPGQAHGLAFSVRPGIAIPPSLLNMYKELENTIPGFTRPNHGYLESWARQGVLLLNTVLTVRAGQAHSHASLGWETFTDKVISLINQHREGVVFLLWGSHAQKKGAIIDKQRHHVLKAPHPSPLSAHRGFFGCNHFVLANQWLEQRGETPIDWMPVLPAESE
# An asterisk follows results filed as active; nt = no result given. Rows were chosen to be rich in hits. Some 1.4% of all compounds tested hit in one or more screens of this group.
SMILES,APJ antag,CXCR6 inh,A3G deaminase,A3A deaminase,APJ ag,CCR6 antag,APOBEC3G confirm,UDG A3G counter,others
CC1(C)OC(=O)C(=Cc2ccc(-c3ccc(S(N)(=O)=O)cc3)o2)C(=O)O1,-3,9,40*,18,6,10,47*,nt,
Nc1c(C(=O)c2ccccc2)sc2nsc(SCCN3CCOCC3)c12,1,-4,-17,-4,0,6,nt,nt,
COc1ccc(CC(=S)N2CCOCC2)cc1,0,-5,45*,2,-2,-5,41*,-2,
O=C(/C=C/c1ccccc1)Nc1cccc(S(=O)(=O)Nc2ccccc2F)c1,19,-7,71*,6,-1,35,60*,3,
CCC(Sc1nc(N)cc(N)n1)C(=O)O (stereo unspecified),-8,4,44*,2,-6,2,4,nt,
C(=N\NC1=Nc2cccc3cccc1c23)/c1ccccc1,11,-3,41*,3,0,13,-1,nt,
Cc1[nH]c(C)c(S(=O)(=O)N2CCCCC2)c1C(=O)N1CCCCC1,4,-15,-8,-5,-1,-11,nt,nt,
CC1=C(C(=O)OCc2ccccc2)N2C(=O)[C@@H](NC(=O)COc3ccccc3)[C@H]2SC1,15,-10,-10,-7,0,-6,nt,nt,
COc1ccc(NC(C)=O)cc1S(=O)(=O)NC(C)c1ccc(-n2ccnc2)cc1 (stereo unspecified),-6,7,-4,-4,-4,6,nt,nt,
COCCCn1c(-c2ccc(Cl)cc2)n[nH]c1=S,5,0,49*,-1,-4,9,58*,-5,
Cc1[nH]nc2c(=S)[nH]c(=O)[nH]c12,nt,7,nt,nt,nt,nt,nt,nt,
O=C(CNC(=O)c1cccc(F)c1)OCC(=O)N1CCCCC1,-2,1,2,41*,-8,-4,nt,nt,A3A conf=2
Nc1cc(S(=O)(=O)Nc2ccc(Cl)cc2)ccc1N1CCOCC1,-27,0,46*,2,-7,3,17*,-4,
O=S(=O)(Nc1ccccc1F)c1cccc(NC(=S)NCCN2CCOCC2)c1,12,0,71*,-2,-3,13,80*,-5,
C(=N/N1CCN(c2ccccc2)CC1)/c1ccncc1,-15,-1,43*,-3,-3,6,-7,-4,
CCOC(=O)c1ccc(Oc2c(C)oc3cc(OS(C)(=O)=O)ccc3c2=O)cc1,5,3,0,4,-2,-5,nt,nt,
O=C(NNc1ccccc1)c1ccccc1,nt,9,nt,nt,nt,17,nt,nt,
Cc1cc(/C=C2\SC(=O)NC2=O)c(C)n1-c1ccc(N(C)C)cc1,2,-3,-9,-3,-3,1,nt,nt,
CCOc1cc(N2CCOCC2)c(OCC)cc1NC(=O)c1c(C)noc1C,-1,-1,6,43*,3,2,nt,nt,A3A conf=8
CC(=O)OCCN(C)c1cc(SC(C)C)c2nonc2c1[N+](=O)[O-],-1,6,-6,2,4,25,nt,nt,
N/C(=N\c1nc2ccccc2o1)NC(=O)c1ccccc1,18,4,61*,0,-3,8,-2,1,
CCc1nc2c(OCc3ccc(F)c(F)c3)cccn2c1N(C)C(=O)C1CC1,nt,-4,nt,nt,nt,nt,nt,nt,
CCOc1ccc(N2CC(C(=O)NCC(=O)Nc3ccc(F)c(F)c3F)CC2=O)cc1 (stereo unspecified),8,2,4,2,-3,6,nt,nt,
C/C(=N\NC(=O)C(=O)N/N=C(\C)c1cccc(O)c1)c1cccc(O)c1,7,1,58*,2,-6,-1,1,nt,
